Experimental data: ChEMBL document CHEMBL1165873, “Synthesis and in vitro study of methylene-bis-tetrahydro[1,3]thiazolo[4,5-c]isoxazoles as potential nematicidal agents” (2010)
Converted amounts (≈) assume the structure as drawn. The source made the active and inactive calls. The calls are words filed in the database; no cut-off is given here.

Columns and labels:
[1] = test system: Trichophyton rubrum; test: Antifungal activity against Trichophyton rubrum IFO 9185 after 48 hrs by broth dilution method; type: functional; conditions: IFO 9185, 48 h
Procedure, shortened: (§1)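 Fungi grown on potato dextrose agar for two weeks at 28 °C. Spores washed three times and resuspended in water at 10⁵ spores/mL initial inoculum. Compounds dissolved in DMSO, serial twofold dilutions 120–0.9 µM in potato dextrose broth. Wells inoculated with about 10^4 cells/mL and incubated ~48–72 h at 28 °C. MIC (µM) read against controls; NCCLS broth dilution.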

[2] = test system: Candida albicans; test: Antifungal activity against Candida albicans ATCC 10231 after 48 hrs by broth dilution method; type: functional; conditions: ATCC 10231, 48 h
Procedure, shortened: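 Yeast grown 48 h at 28 °C in YPD broth (1% yeast extract, 2% peptone, 2% dextrose), centrifuged and washed twice in sterile water. Compounds dissolved in DMSO, serial twofold dilutions 120–0.9 µM in potato dextrose broth. Wells inoculated with about 10^3 cells/mL and incubated ~48–72 h at 28 °C. MIC (µM) read against controls; NCCLS broth dilution.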

[3] = test system: Aspergillus fumigatus; test: Antifungal activity against Aspergillus fumigatus HIC 6094 after 48 hrs by broth dilution method; type: functional; conditions: HIC 6094, 48 h; procedure, shortened: as §1
[4] = test system: Trichophyton mentagrophytes; test: Antifungal activity against Trichophyton mentagrophytes IFO 40996 after 48 hrs by broth dilution method; type: functional; conditions: IFO 40996, 48 h; procedure, shortened: as §1
[5] = test system: Caenorhabditis elegans; test: Nematicidal activity against Caenorhabditis elegans assessed as immobile nematodes after 2 days; type: functional, organism-based
Procedure, shortened: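 Worms raised on 8P plates with Na22 bacteria as food. Adults from five-day cultures suspended in water at about 100–250 nematodes/mL. 100 µL of suspension added to compound solutions at various concentrations in 24-well plates at 25 °C. Percentage of immobile worms scored after two days; LD50 derived.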

[6] = test system: Ditylenchus myceliophagus; test: Nematicidal activity against Ditylenchus myceliophagus assessed as immobile nematodes after 2 days; type: functional

| SMILES | MIC [1] [µM] | MIC [2] [µM] | MIC [3] [µM] | MIC [4] [µM] | Activity [5] | Activity [6] |
| --- | --- | --- | --- | --- | --- | --- |
| COc1ccccc1C1SC2C(=NOC2c2ccc(F)cc2)N1c1ccccc1C (centres undefined) | 15 (≈ 6.31 µg/mL) | 60 (≈ 25.2 µg/mL) | 30 (≈ 12.6 µg/mL) | 30 (≈ 12.6 µg/mL) |  |  |
| COc1ccc(Cc2ccc(OC)c(C3SC4C(=NOC4c4ccc(F)cc4)N3c3ccc(O)cc3)c2)cc1C1SC2C(=NOC2c2ccc(F)cc2)N1c1ccc(O)cc1 (centres undefined) | 7.5 (≈ 6.43 µg/mL) | 15 (≈ 12.9 µg/mL) | 15 (≈ 12.9 µg/mL) | 7.5 (≈ 6.43 µg/mL) | Active | Active |
| COc1ccccc1C1SC2C(=NOC2c2ccc(F)cc2)N1c1ccc(Cl)cc1 (centres undefined) | 30 (≈ 13.2 µg/mL) | 30 (≈ 13.2 µg/mL) | 30 (≈ 13.2 µg/mL) | 30 (≈ 13.2 µg/mL) |  |  |
| COc1ccc(Cc2ccc(OC)c(C3SC4C(=NOC4c4ccc(F)cc4)N3c3ccc(C)cc3)c2)cc1C1SC2C(=NOC2c2ccc(F)cc2)N1c1ccc(C)cc1 (centres undefined) | > 120 | 7.5 (≈ 6.4 µg/mL) | 30 (≈ 25.6 µg/mL) | 15 (≈ 12.8 µg/mL) | Active | Active |
| COc1ccc(Cc2ccc(OC)c(C3SC4C(=NOC4c4ccc(F)cc4)N3c3ccc(F)cc3)c2)cc1C1SC2C(=NOC2c2ccc(F)cc2)N1c1ccc(F)cc1 (centres undefined) | 3.75 (≈ 3.23 µg/mL) | 3.75 (≈ 3.23 µg/mL) | 3.75 (≈ 3.23 µg/mL) | 3.75 (≈ 3.23 µg/mL) | Active | Active |
| COc1ccc(Cc2ccc(OC)c(C3SC4C(=NOC4c4ccc(F)cc4)N3c3ccccc3)c2)cc1C1SC2C(=NOC2c2ccc(F)cc2)N1c1ccccc1 (centres undefined) | 30 (≈ 24.7 µg/mL) | 30 (≈ 24.7 µg/mL) | 60 (≈ 49.5 µg/mL) | 60 (≈ 49.5 µg/mL) | Active | Active |
| COc1ccccc1C1SC2C(=NOC2c2ccc(F)cc2)N1c1ccc(C)cc1 (centres undefined) | > 120 | 60 (≈ 25.2 µg/mL) | 120 (≈ 50.5 µg/mL) | 120 (≈ 50.5 µg/mL) |  |  |
| COc1ccc(Cc2ccc(OC)c(C3SC4C(=NOC4c4ccc(F)cc4)N3c3ccc(Cl)cc3)c2)cc1C1SC2C(=NOC2c2ccc(F)cc2)N1c1ccc(Cl)cc1 (centres undefined) | 3.75 (≈ 3.35 µg/mL) | 3.75 (≈ 3.35 µg/mL) | 3.75 (≈ 3.35 µg/mL) | 3.75 (≈ 3.35 µg/mL) | Active | Active |
| COc1ccccc1C1SC2C(=NOC2c2ccc(F)cc2)N1c1ccc([N+](=O)[O-])cc1 (centres undefined) | 120 (≈ 54.2 µg/mL) | 30 (≈ 13.5 µg/mL) | 60 (≈ 27.1 µg/mL) | 30 (≈ 13.5 µg/mL) |  |  |
| COc1ccc(Cc2ccc(OC)c(C3SC4C(=NOC4c4ccc(F)cc4)N3c3ccccc3C)c2)cc1C1SC2C(=NOC2c2ccc(F)cc2)N1c1ccccc1C (centres undefined) | 3.75 (≈ 3.2 µg/mL) | 3.75 (≈ 3.2 µg/mL) | 3.75 (≈ 3.2 µg/mL) | 3.75 (≈ 3.2 µg/mL) | Active | Active |
| C[C@@H]1[C@H](O)[C@@H](C)/C=C/C=C/C=C/C=C/C=C/C=C/C=C/[C@H](O[C@@H]2O[C@H](C)[C@@H](O)[C@H](N)[C@@H]2O)C[C@@H]2O[C@](O)(C[C@@H](O)C[C@@H](O)[C@H](O)CC[C@@H](O)C[C@@H](O)CC(=O)O[C@H]1C)C[C@H](O)[C@H]2C(=O)O [AMPHOTERICIN B] | 3.75 (≈ 3.47 µg/mL) | 7.5 (≈ 6.93 µg/mL) | 3.75 (≈ 3.47 µg/mL) | 3.75 (≈ 3.47 µg/mL) |  |  |
| COc1ccccc1C1SC2C(=NOC2c2ccc(F)cc2)N1c1ccc(F)cc1 (centres undefined) | 60 (≈ 25.5 µg/mL) | 120 (≈ 50.9 µg/mL) | 60 (≈ 25.5 µg/mL) | 60 (≈ 25.5 µg/mL) |  |  |
| COc1ccccc1C1SC2C(=NOC2c2ccc(F)cc2)N1c1ccccc1 (centres undefined) | > 120 | 120 (≈ 48.8 µg/mL) | > 120 | > 120 |  |  |
| COc1ccc(Cc2ccc(OC)c(C3SC4C(=NOC4c4ccc(F)cc4)N3c3ccc([N+](=O)[O-])cc3)c2)cc1C1SC2C(=NOC2c2ccc(F)cc2)N1c1ccc([N+](=O)[O-])cc1 (centres undefined) | 30 (≈ 27.4 µg/mL) | 15 (≈ 13.7 µg/mL) | 30 (≈ 27.4 µg/mL) | 7.5 (≈ 6.86 µg/mL) | Active | Active |
| COc1ccccc1C1SC2C(=NOC2c2ccc(F)cc2)N1c1ccc(O)cc1 (centres undefined) | > 120 | 60 (≈ 25.3 µg/mL) | 60 (≈ 25.3 µg/mL) | 60 (≈ 25.3 µg/mL) |  |  |
